Key:
[1] = target: T1, Toll-like receptor 7 (Homo sapiens) (UniProt Q9NYK1); assay: Agonist activity at human TLR7 expressed in HEK293 cells assessed as induction of receptor activation incubated for 6 hrs by NF-kappaB-luciferase reporter gene assay; type: cell-based
T1 sequence (whole entry): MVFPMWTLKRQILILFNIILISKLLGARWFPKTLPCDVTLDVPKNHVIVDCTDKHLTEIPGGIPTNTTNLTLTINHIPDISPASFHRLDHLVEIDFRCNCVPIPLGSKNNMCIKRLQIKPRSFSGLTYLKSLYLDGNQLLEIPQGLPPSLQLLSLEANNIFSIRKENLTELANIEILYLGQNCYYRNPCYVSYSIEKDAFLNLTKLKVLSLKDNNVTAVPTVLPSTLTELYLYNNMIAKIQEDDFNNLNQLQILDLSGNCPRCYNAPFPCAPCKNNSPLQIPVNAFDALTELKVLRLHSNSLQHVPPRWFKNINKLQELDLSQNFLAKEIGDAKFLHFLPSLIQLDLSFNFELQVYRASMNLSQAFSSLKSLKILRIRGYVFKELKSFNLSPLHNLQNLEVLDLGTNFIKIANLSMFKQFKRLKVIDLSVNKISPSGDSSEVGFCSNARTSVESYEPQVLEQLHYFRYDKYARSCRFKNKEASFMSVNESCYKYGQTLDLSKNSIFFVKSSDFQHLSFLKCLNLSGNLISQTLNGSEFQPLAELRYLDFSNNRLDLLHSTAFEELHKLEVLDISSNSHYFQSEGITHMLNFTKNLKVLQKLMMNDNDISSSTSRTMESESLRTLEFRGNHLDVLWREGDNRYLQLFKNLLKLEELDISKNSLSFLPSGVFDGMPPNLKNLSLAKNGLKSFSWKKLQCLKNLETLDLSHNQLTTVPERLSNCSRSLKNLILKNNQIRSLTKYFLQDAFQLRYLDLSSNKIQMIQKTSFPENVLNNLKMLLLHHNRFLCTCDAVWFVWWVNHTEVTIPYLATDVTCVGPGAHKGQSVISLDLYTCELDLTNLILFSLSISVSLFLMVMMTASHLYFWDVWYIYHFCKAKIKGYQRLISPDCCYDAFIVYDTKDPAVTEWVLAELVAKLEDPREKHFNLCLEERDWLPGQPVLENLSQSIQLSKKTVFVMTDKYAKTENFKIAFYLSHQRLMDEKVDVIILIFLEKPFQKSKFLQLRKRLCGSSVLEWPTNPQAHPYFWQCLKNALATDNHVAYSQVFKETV
Summary of the method: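 HEK cell-based assay using a wild-type TLR7 expression vector; a parallel TLR8 vector construct served for selectivity. Results are expressed as lowest effective concentration (LEC), averaged over independent experiments where determined two or more times. A separate HEK 293 cytotoxicity (TOX) assay gave CC50 alongside.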

[2] = target: T2, Toll-like receptor 8 (Homo sapiens) (UniProt Q9NR97); assay: Agonist activity at human TLR8 expressed in HEK293 cells assessed as induction of receptor activation incubated for 6 hrs by NF-kappaB-luciferase reporter gene assay; type: cell-based
T2 sequence (whole entry): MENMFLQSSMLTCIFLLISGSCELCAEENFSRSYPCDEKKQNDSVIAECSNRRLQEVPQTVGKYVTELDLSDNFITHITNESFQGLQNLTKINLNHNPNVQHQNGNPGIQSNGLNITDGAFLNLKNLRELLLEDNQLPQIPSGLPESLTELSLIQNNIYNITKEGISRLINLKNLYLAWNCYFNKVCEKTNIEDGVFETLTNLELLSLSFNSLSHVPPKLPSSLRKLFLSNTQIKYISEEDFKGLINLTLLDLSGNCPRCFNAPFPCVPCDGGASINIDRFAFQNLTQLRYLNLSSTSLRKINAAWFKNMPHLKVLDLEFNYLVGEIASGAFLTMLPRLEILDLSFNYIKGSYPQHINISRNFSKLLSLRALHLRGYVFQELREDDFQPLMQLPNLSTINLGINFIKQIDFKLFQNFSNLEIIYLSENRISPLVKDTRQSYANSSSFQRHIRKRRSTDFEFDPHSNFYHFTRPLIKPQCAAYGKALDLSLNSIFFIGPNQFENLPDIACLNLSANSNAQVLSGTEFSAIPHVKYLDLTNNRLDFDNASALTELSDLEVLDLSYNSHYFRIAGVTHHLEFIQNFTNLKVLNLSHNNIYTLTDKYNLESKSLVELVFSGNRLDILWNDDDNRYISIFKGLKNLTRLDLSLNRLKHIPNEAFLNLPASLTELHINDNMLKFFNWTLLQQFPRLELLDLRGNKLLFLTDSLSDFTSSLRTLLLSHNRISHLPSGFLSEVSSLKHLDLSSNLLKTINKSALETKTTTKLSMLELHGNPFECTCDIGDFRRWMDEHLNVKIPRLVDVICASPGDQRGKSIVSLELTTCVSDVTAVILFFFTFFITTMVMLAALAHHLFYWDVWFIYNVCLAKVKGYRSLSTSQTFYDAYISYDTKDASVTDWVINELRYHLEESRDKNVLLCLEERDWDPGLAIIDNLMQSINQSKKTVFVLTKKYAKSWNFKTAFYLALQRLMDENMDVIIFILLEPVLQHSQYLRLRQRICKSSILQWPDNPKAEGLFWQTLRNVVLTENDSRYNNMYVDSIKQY

[3] = target: T1, Toll-like receptor 7 (Homo sapiens); assay: Agonist activity at TLR7 in human PBMC assessed as suppression of HCV replicon replication in human HuH7 luc/neo cells harboring RNA encoding bicistronic expression construct comprising wild type HCV type 1b NS3-NS5B regions exposed to conditioned media from compound treated PBMCs after 24 hrs by luciferase reporter gene assay; type: cell-based
Summary of the method: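 Human PBMCs were incubated with compound. Their medium was then transferred onto an HCV replicon system, so the antiviral read-out reflects interferon and cytokines the PBMCs induced. Values are reported as lowest effective concentration (LEC), averaged when determined in two or more independent experiments.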

[4] = Cytotoxicity against HEK293 cells assessed as reduction in cell viability after 6 hrs by ATP lite assay; type: cell-based; settings: human
[5] = target: Voltage-gated inwardly rectifying potassium channel KCNH2 (Homo sapiens, UniProt Q12809); assay: Inhibition of radioligand binding to human ERG expressed in HEK293 cell membranes by scintillation counting method
[6] = Metabolic stability in mouse liver microsomes assessed as compound metabolized at 1 uM after 15 mins; type: ADME, microsome; settings: read-out: Drug metabolism
Summary of the method: (§1)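 Mouse (M) or human (H) liver microsomes incubated with compound at 1 μM; percent metabolized after 15 min.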

[7] = Metabolic stability in human liver microsomes assessed as compound metabolized at 1 uM after 15 mins; type: ADME, microsome; settings: read-out: Drug metabolism; summary of the method: as §1

Voltage-gated inwardly rectifying potassium channel KCNH2, sequence (Q12809 whole entry): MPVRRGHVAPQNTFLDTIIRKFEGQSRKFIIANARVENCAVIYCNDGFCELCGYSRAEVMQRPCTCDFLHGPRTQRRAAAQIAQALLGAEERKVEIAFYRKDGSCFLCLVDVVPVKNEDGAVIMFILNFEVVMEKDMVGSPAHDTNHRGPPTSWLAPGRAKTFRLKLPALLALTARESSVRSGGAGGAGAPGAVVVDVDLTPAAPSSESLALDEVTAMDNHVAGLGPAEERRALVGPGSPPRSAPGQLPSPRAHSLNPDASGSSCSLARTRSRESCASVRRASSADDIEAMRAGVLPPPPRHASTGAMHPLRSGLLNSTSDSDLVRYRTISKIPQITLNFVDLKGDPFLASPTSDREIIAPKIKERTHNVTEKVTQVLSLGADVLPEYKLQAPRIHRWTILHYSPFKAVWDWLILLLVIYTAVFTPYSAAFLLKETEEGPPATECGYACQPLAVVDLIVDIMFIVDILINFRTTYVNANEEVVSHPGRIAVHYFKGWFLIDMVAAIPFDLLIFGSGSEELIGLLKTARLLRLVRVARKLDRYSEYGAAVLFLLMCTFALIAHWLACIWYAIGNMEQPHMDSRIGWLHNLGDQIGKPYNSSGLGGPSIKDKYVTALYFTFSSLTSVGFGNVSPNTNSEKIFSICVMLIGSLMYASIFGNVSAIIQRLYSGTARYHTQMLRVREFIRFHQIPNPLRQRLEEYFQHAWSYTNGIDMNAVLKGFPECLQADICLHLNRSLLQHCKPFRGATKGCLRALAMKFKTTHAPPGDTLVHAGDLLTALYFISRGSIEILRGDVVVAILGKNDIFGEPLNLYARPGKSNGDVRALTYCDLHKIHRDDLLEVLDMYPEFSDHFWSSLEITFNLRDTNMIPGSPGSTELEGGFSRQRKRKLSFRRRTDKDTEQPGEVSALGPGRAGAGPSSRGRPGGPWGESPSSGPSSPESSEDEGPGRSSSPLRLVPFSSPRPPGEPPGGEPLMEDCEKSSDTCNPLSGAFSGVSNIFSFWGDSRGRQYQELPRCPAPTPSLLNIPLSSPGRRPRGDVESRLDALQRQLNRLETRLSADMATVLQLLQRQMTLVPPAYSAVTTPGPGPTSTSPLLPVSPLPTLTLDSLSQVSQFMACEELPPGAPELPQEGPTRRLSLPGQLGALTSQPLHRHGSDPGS

CCCC[C@@H](CCO)Nc1nc(N)nc2c(F)cccc12
MEC [1]: 0.11 µM | MEC [2]: 0.16 µM | MEC [3]: 0.05 µM | CC50 at 6 h [4]: > 24 µM | IC50 [5]: 4.47 µM | metabolised at 0.25 h, 1 µM [6]: 98% | metabolised at 0.25 h, 1 µM [7]: 76%

CCCC[C@@H](CCO)Nc1nc(N)nc2ccc(OC)cc12
MEC [1]: 1.85 µM | MEC [2]: 2.81 µM | MEC [3]: 0.88 µM | CC50 at 6 h [4]: > 24 µM | IC50 [5]: 6 µM | metabolised at 0.25 h, 1 µM [6]: 97% | metabolised at 0.25 h, 1 µM [7]: 25%

CCCC[C@@H](CO)Nc1nc(N)nc2ccccc12
MEC [1]: 0.24 µM | MEC [2]: 0.02 µM | MEC [3]: 0.04 µM | CC50 at 6 h [4]: > 24 µM

CCCC[C@@H](CCO)Nc1nc(N)nc2cc(F)ccc12
MEC [1]: 0.04 µM | MEC [2]: 0.03 µM | MEC [3]: 0.04 µM | CC50 at 6 h [4]: > 24 µM | metabolised at 0.25 h, 1 µM [6]: 91% | metabolised at 0.25 h, 1 µM [7]: 39%

CCC[C@@H](CCO)Nc1nc(N)nc2cccc(F)c12
MEC [1]: 0.22 µM | MEC [2]: 0.02 µM | CC50 at 6 h [4]: > 24 µM | IC50 [5]: 8.9 µM | metabolised at 0.25 h, 1 µM [6]: 47% | metabolised at 0.25 h, 1 µM [7]: 62%

CCC[C@@H](CCO)Nc1nc(N)nc2cc(C)ccc12
MEC [1]: 0.06 µM | MEC [2]: 0.05 µM | MEC [3]: 0.39 µM | CC50 at 6 h [4]: > 24 µM | IC50 [5]: 8.1 µM | metabolised at 0.25 h, 1 µM [6]: 87% | metabolised at 0.25 h, 1 µM [7]: 44%

CCCCNc1nc(N)nc2ccccc12
MEC [1]: 0.16 µM | MEC [2]: 0.06 µM | MEC [3]: 0.03 µM | CC50 at 6 h [4]: > 24 µM

CCCC[C@@H](CCO)Nc1nc(N)nc2cc(C)ccc12
MEC [1]: 0.03 µM | MEC [2]: 0.06 µM | MEC [3]: 0.02 µM | CC50 at 6 h [4]: > 24 µM | IC50 [5]: 1.8 µM | metabolised at 0.25 h, 1 µM [6]: 98% | metabolised at 0.25 h, 1 µM [7]: 70%

CCC[C@H](CO)Nc1nc(N)nc2ccccc12
MEC [1]: > 25 µM | MEC [2]: 0.57 µM | MEC [3]: 2.36 µM | CC50 at 6 h [4]: > 24 µM

CC[C@H](C)[C@@H](CO)Nc1nc(N)nc2ccccc12
MEC [1]: 1.34 µM | MEC [2]: 0.08 µM | MEC [3]: 0.14 µM | CC50 at 6 h [4]: > 24 µM

CC(C)C[C@@H](CO)Nc1nc(N)nc2ccccc12
MEC [1]: 3.18 µM | MEC [2]: 0.45 µM | MEC [3]: 0.71 µM | CC50 at 6 h [4]: > 24 µM

CC(C)C[C@@H](CCO)Nc1nc(N)nc2ccccc12
MEC [1]: 1.83 µM | MEC [2]: 0.69 µM | MEC [3]: 0.55 µM | CC50 at 6 h [4]: > 24 µM

CCCC[C@H](CO)Nc1nc(N)nc2ccccc12
MEC [1]: 22.5 µM | MEC [2]: 0.05 µM | MEC [3]: 0.16 µM | CC50 at 6 h [4]: > 24 µM

CCC[C@@H](CCO)Nc1nc(N)nc2ccc(OC)cc12
MEC [1]: 11.8 µM | MEC [2]: 2.97 µM | CC50 at 6 h [4]: > 24 µM

CCC[C@@H](CO)Nc1nc(N)nc2ccccc12
MEC [1]: 0.46 µM | MEC [2]: 0.01 µM | MEC [3]: 0.04 µM | CC50 at 6 h [4]: > 24 µM

CCC[C@@H](CCO)Nc1nc(N)nc2cc(F)ccc12
MEC [1]: 0.11 µM | MEC [2]: 0.04 µM | MEC [3]: 4.8 µM | CC50 at 6 h [4]: > 24 µM | IC50 [5]: 9.1 µM | metabolised at 0.25 h, 1 µM [6]: 100% | metabolised at 0.25 h, 1 µM [7]: 13%

CCC[C@@H](CCO)Nc1nc(N)nc2ccccc12
MEC [1]: 0.2 µM | MEC [2]: 0.11 µM | MEC [3]: 0.38 µM | CC50 at 6 h [4]: > 24 µM | IC50 [5]: 6.8 µM | metabolised at 0.25 h, 1 µM [6]: 72% | metabolised at 0.25 h, 1 µM [7]: 23%

CCCC[C@@H](CCO)Nc1nc(N)nc2ccccc12
MEC [1]: 0.08 µM | MEC [2]: 0.08 µM | MEC [3]: 0.02 µM | CC50 at 6 h [4]: > 24 µM | IC50 [5]: 2.7 µM | metabolised at 0.25 h, 1 µM [6]: 82% | metabolised at 0.25 h, 1 µM [7]: 45%

CCCC[C@@H](CCO)Nc1nc(N)nc2cc(OC)ccc12
MEC [1]: 0.16 µM | MEC [2]: 0.16 µM | MEC [3]: 0.04 µM | CC50 at 6 h [4]: > 24 µM | metabolised at 0.25 h, 1 µM [6]: 80% | metabolised at 0.25 h, 1 µM [7]: 37%

CCC[C@@H](CCO)Nc1nc(N)nc2ccc(F)cc12
MEC [1]: 1.05 µM | MEC [2]: 0.42 µM | CC50 at 6 h [4]: > 24 µM | metabolised at 0.25 h, 1 µM [6]: 47% | metabolised at 0.25 h, 1 µM [7]: 22%

CC[C@@H](CO)Nc1nc(N)nc2ccccc12
MEC [1]: 3.9 µM | MEC [2]: 0.19 µM | MEC [3]: 2.3 µM | CC50 at 6 h [4]: > 24 µM

CCC[C@@H](CCO)Nc1nc(N)nc2cccc(C)c12
MEC [1]: 0.22 µM | MEC [2]: 0.14 µM | CC50 at 6 h [4]: > 24 µM | IC50 [5]: 5.5 µM | metabolised at 0.25 h, 1 µM [6]: 88% | metabolised at 0.25 h, 1 µM [7]: 44%

From ChEMBL document CHEMBL4130635, “2,4-Diaminoquinazolines as Dual Toll-like Receptor (TLR) 7/8 Modulators for the Treatment of Hepatitis B Virus” (J Med Chem, 2018)
